A word on the IC50: it is the midpoint of a concentration-inhibition curve.

The target in experiment [1] is Phosphatidylinositol 4,5-bisphosphate 3-kinase catalytic subunit alpha isoform (Homo sapiens, UniProt P42336). The experiment can be described thus: Inhibition of human PI3Kalpha using PIP2 as substrate in presence of ATP measured after 30 mins by HTRF assay. The method, boiled down: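 HTRF kit assay. Enzyme incubated with 10 μM PIP2; reaction started by adding ATP and run 30 min at room temperature, then stop solution and detection mix added and luminescence read. Compounds kept as 10 mM DMSO stocks.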
(In general: Time-resolved FRET reads energy transfer from a long-lived donor to a nearby acceptor.)

The next experiment concerns SJRH30. The experiment can be described thus: Antiproliferative activity against human Rh30 cells assessed as reduction in cell viability after 72 hrs by sulforhodamine B assay. The format is functional, cell-based. The following applies: SJRH30, 72 h. The method, boiled down: (§1)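 SRB assay. Exponentially growing cells seeded at 3000–5000/well, compounds added serially diluted after 24 h, cultured 72 h. Cells fixed with 10% TCA, stained with SRB, dye dissolved in 10 mM Tris-HCl, absorbance read at 560 nm. Inhibition = (ODcontrol − ODtreated)/ODcontrol × 100%. IC50 is the mean of at least three independent tests.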

In the next experiment the test system is NCI-H522. Nature of the experiment: Antiproliferative activity against human NCI-H522 cells assessed as reduction in cell viability after 72 hrs by sulforhodamine B assay. It counts as functional, cell-based. The following applies: NCI-H522, 72 h. The method, boiled down:
as §1
In general terms: In SRB staining, fixed cells bind dye roughly in proportion to their protein.

Another experiment has as its system A549. Nature of the experiment: Antiproliferative activity against human A549 cells assessed as reduction in cell viability after 72 hrs by sulforhodamine B assay. The format is functional, cell-based. The note with it: A549, 72 h. The method, boiled down: as §1
In the next experiment the test system is NCI-H23. Nature of the experiment: Antiproliferative activity against human NCI-H23 cells assessed as reduction in cell viability after 72 hrs by sulforhodamine B assay. The following applies: NCI-H23, 72 h. It counts as functional, cell-based. The method, boiled down:
as §1

Another experiment deals with NCI-H460. The experiment can be described thus: Antiproliferative activity against human NCI-H460 cells assessed as reduction in cell viability after 72 hrs by sulforhodamine B assay. It counts as functional, cell-based. The following applies: NCI-H460, 72 h. The method, boiled down:
as §1

For a further experiment, the system named is NCI-H358. The experiment can be described thus: Antiproliferative activity against human NCI-H358 cells assessed as reduction in cell viability after 72 hrs by sulforhodamine B assay. The format is functional, cell-based. The following applies: NCI-H358, 72 h. The method, boiled down: as §1
The subject of another experiment is NCI-H1650. The experiment can be described thus: Antiproliferative activity against human NCI-H1650 cells assessed as reduction in cell viability after 72 hrs by sulforhodamine B assay. It counts as functional, cell-based. The note with it: NCI-H1650, 72 h. The method, boiled down:
as §1

The test system of another experiment is Calu-3. Nature of the experiment: Antiproliferative activity against human Calu3 cells assessed as reduction in cell viability after 72 hrs by sulforhodamine B assay. The format is functional, cell-based. The note with it: Calu-3, 72 h. The method, boiled down:
as §1

In a further experiment the test system is NCI-H226. Nature of the experiment: Antiproliferative activity against human H226 cells assessed as reduction in cell viability after 72 hrs by sulforhodamine B assay. The following applies: NCI-H226, 72 h. It counts as functional, cell-based. The method, boiled down: as §1
In another experiment the test system is NCI-H1975. The experiment can be described thus: Antiproliferative activity against human NCI-H1975 cells assessed as reduction in cell viability after 72 hrs by sulforhodamine B assay. It counts as functional, cell-based. The following applies: NCI-H1975, 72 h. The method, boiled down:
as §1

Experiment [2] is described as follows: Inhibition of human PI3Kgamma R459Q mutant using PIP2 as substrate in presence of ATP measured after 30 mins by HTRF assay.
Experiment [3] in a line: Inhibition of human PI3K p110alpha H1047R mutant/p85alpha using PIP2 as substrate incubated for 30 mins in presence of ATP by HTRF assay.
A further experiment concerns T47D. Nature of the experiment: Antiproliferative activity against human T47D cells assessed as reduction in cell viability after 72 hrs by sulforhodamine B assay. The format is functional, cell-based. The method, boiled down:
as §1

In another experiment the test system is BT-474. Nature of the experiment: Antiproliferative activity against human BT-474 cells assessed as reduction in cell viability after 72 hrs by sulforhodamine B assay. The format is functional, cell-based. The method, boiled down: as §1
A further experiment deals with SK-BR-3. The experiment can be described thus: Antiproliferative activity against human SK-BR-3 cells assessed as reduction in cell viability after 72 hrs by sulforhodamine B assay. The format is functional, cell-based. The method, boiled down:
as §1

Another experiment deals with MDA-MB-231. Nature of the experiment: Antiproliferative activity against human MDA-MB-231 cells assessed as reduction in cell viability after 72 hrs by sulforhodamine B assay. It counts as functional, cell-based. The method, boiled down: as §1
The next experiment relates to SK-OV-3. Nature of the experiment: Antiproliferative activity against human SK-OV-3 cells assessed as reduction in cell viability after 72 hrs by sulforhodamine B assay. The format is functional, cell-based. The method, boiled down:
as §1

The test system of a further experiment is ZR-75-1. The experiment can be described thus: Antiproliferative activity against human ZR-75-1 cells assessed as reduction in cell viability after 72 hrs by sulforhodamine B assay. It counts as functional, cell-based. The method, boiled down: as §1
For another experiment, the system named is MCF7. The experiment can be described thus: Antiproliferative activity against human MCF7 cells assessed as reduction in cell viability after 72 hrs by sulforhodamine B assay. It counts as functional, cell-based. The method, boiled down: as §1
Another experiment deals with LoVo. Nature of the experiment: Antiproliferative activity against human LoVo cells assessed as reduction in cell viability after 72 hrs by sulforhodamine B assay. The format is functional, cell-based. The method, boiled down: as §1
The next experiment has as its system HCC1954. Nature of the experiment: Antiproliferative activity against human HCC1954 cells assessed as reduction in cell viability after 72 hrs by sulforhodamine B assay. It counts as functional, cell-based. The method, boiled down:
as §1

A further experiment relates to PC-3. Nature of the experiment: Antiproliferative activity against human PC-3 cells assessed as reduction in cell viability after 72 hrs by sulforhodamine B assay. The format is functional, cell-based. The method, boiled down:
as §1

Each structure is given as a SMILES string. Calls of active or inactive are those of the source. No cut-off for these calls is given here.

Chain of Phosphatidylinositol 4,5-bisphosphate 3-kinase catalytic subunit alpha isoform (P42336 whole entry, canonical isoform): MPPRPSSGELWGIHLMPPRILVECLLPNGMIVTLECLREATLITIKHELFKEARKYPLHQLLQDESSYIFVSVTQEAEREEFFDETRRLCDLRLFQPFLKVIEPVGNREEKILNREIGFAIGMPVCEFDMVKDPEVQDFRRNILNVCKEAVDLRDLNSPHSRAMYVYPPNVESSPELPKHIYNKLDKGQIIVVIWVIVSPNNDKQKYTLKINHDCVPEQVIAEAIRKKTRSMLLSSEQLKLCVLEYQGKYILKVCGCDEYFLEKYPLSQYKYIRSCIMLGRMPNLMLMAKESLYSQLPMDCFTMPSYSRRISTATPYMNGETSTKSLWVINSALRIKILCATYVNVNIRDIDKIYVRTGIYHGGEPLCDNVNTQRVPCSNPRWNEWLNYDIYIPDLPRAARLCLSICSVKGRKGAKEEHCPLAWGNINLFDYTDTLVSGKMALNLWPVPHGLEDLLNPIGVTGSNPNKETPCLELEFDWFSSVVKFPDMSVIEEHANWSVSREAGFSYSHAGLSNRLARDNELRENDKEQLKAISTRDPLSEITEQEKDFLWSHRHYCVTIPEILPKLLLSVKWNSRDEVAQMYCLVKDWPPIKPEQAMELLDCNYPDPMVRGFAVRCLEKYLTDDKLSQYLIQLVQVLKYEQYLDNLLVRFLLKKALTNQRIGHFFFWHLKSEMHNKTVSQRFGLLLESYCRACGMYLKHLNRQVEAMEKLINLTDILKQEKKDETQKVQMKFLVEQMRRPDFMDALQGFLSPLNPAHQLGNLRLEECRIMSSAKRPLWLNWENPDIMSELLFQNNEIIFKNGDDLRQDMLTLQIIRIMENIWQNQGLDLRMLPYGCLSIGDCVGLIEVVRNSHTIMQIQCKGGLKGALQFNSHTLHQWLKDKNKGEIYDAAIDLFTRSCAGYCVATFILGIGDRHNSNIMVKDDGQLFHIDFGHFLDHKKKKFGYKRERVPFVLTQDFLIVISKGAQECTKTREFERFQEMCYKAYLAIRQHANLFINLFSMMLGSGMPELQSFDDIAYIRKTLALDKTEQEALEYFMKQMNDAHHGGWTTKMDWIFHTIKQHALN

Regarding `C=CC(=O)Nc1cc(C(F)(F)F)c(-c2nc(N3CCOCC3)c3cc(CN4CCN(S(C)(=O)=O)CC4)cn3n2)cn1`, the IC50 in experiment [1] is 19.9 nM; in the experiment with SJRH30, 710 nM.

On to `CN(C)C1CCN(C(=O)c2ccc(NC(=O)Nc3ccc(-c4nc(N5CCOCC5)c5cc(CN6CCN(S(C)(=O)=O)CC6)cn5n4)cc3)cc2)CC1`, for which the half-inhibitory concentration (IC50) in experiment [1] was 39.6 nM; in the experiment with SJRH30, 80 nM.

In the case of `CS(=O)(=O)N1CCN(Cc2cc3c(N4CCOCC4)nc(-c4ccc(NC(=O)Nc5ccc(F)cc5)cc4)nn3c2)CC1`, the 50% inhibitory concentration (IC50) with NCI-H522 was 1020 nM; in the experiment with A549 it was 1640 nM; in the experiment with NCI-H23, 695 nM; in the experiment on NCI-H460 it was 897 nM; in the experiment on NCI-H358 it was 1290 nM; in experiment [1] it was 105 nM. Also, the IC50 in the experiment with NCI-H1650 was 2300 nM; with Calu-3, 2360 nM; in the experiment on SJRH30 it was 230 nM; in the experiment with NCI-H226, 1080 nM; in the experiment with NCI-H1975 it was 460 nM.

Take `CN1CCN(C(=O)c2ccc(NC(=O)Nc3ccc(-c4nc(N5CCOCC5)c5cc(CN6CCN(S(C)(=O)=O)CC6)cn5n4)cc3)cc2)CC1`: the half-maximal inhibitory concentration (IC50) stood at 751 nM in the experiment with NCI-H522; 144 nM in the experiment on A549; 52 nM in the experiment on NCI-H23; 293 nM in the experiment on NCI-H460; 187 nM in the experiment with NCI-H358; 41.1 nM in experiment [1]. Also, the IC50 in the experiment on NCI-H1650 is 344 nM; in the experiment on Calu-3 it was 790 nM; in the experiment on SJRH30, 70 nM; with NCI-H226, 106 nM; in the experiment with NCI-H1975, 25 nM.

For `CS(=O)(=O)N1CCN(Cc2cc3c(N4CCOCC4)nc(-c4cnc(NC(=O)Oc5ccccc5)cc4C(F)(F)F)nn3c2)CC1`, the figures for the IC50 (in experiment [1]; in the experiment on SJRH30) were 44.4 nM and 5070 nM, respectively.

On to `CS(=O)(=O)N1CCN(Cc2cc3c(N4CCOCC4)nc(-c4cnc(N)cc4C(F)(F)F)nn3c2)CC1`, for which the IC50 in experiment [1] was found to be 55.4 nM; in the experiment with SJRH30, 880 nM.

For `CCOC(=O)Nc1cc(C(F)(F)F)c(-c2nc(N3CCOCC3)c3cc(CN4CCN(S(C)(=O)=O)CC4)cn3n2)cn1`, the half-inhibitory concentration (IC50) came out at 21 nM in experiment [1] and 3270 nM in the experiment with SJRH30.

For the molecule `CCNC(=O)Nc1cc(C(F)(F)F)c(-c2nc(N3CCOCC3)c3cc(CN4CCN(S(C)(=O)=O)CC4)cn3n2)cn1`, the figures for the IC50 (in [1]; in the experiment with SJRH30) were 41.7 nM and 390 nM, respectively.

For `CS(=O)(=O)N1CCN(Cc2cc3c(N4CCOCC4)nc(-c4cnc(NC(=O)Nc5ccc(F)cc5)cc4C(F)(F)F)nn3c2)CC1`, the IC50 in [1] worked out at 17.7 nM; with SJRH30 it was 180 nM.

For `CNC(=O)Nc1cc(C(F)(F)F)c(-c2nc(N3CCOCC3)c3cc(CN4CCN(S(C)(=O)=O)CC4)cn3n2)cn1`, the 50% inhibitory concentration (IC50) in [1] came to 23.6 nM; with SJRH30 it was 150 nM.

With `C[C@H]1COCCN1c1nc(-c2cnc(N)cc2C(F)(F)F)nn2cc(CN3CCN(S(C)(=O)=O)CC3)cc12`, the IC50 in experiment [1] amounted to 50.5 nM; in the experiment on SJRH30 it was 970 nM.

With `CS(=O)(=O)N1CCN(Cc2cc3c(N4CC5CCC(C4)O5)nc(-c4cnc(N)cc4C(F)(F)F)nn3c2)CC1`, the figures for the IC50 (in experiment [1]; in the experiment on SJRH30) were 244 nM and 1780 nM, respectively.

`CN(C)C(=O)c1ccc(NC(=O)Nc2ccc(-c3nc(N4CCOCC4)c4cc(CN5CCN(S(C)(=O)=O)CC5)cn4n3)cc2)cc1`: the concentration for half-maximal inhibition (IC50) came out at 67.5 nM in [1] and 90 nM in the experiment on SJRH30.

Regarding `Cc1nc(NC(=O)N2CCC[C@H]2C(N)=O)sc1-c1ccnc(C(C)(C)C(F)(F)F)c1` [ALPELISIB], the IC50 in experiment [2] stood at 1670 nM; in experiment [3] it was 10.9 nM; in the experiment with SJRH30, 7600 nM.

For the molecule `CS(=O)(=O)N1CCN(Cc2cc3nc(-c4cccc5[nH]ncc45)nc(N4CCOCC4)c3s2)CC1` [PICTILISIB], the result in the experiment with T47D, in the experiment on BT-474, with SK-BR-3, in the experiment with MDA-MB-231, in the experiment on SK-OV-3 and in the experiment with ZR-75-1 was Active. For the same molecule, the result with MCF7, in the experiment on LoVo, in the experiment on HCC1954 and in the experiment with PC-3 was Active. The IC50 was 2140 nM in the experiment with NCI-H522; 2480 nM in the experiment with A549; 936 nM in the experiment on NCI-H23; 1260 nM in the experiment on NCI-H460; 1330 nM with NCI-H358; 4730 nM in the experiment on NCI-H1650. The IC50 in the experiment with Calu-3 was found to be 2870 nM; in the experiment with SJRH30, 478 nM; in the experiment on NCI-H226, 5910 nM; in the experiment on NCI-H1975 it was 703 nM.

For the origin of these results see ChEMBL document CHEMBL4732078 (Eur J Med Chem, 2021).
